Publication PMC4633020 (Journal of medicinal chemistry, 2015)
In brackets after ≈: the same amount, converted by molar mass. Entries after “also recorded” stand apart in the source; their conditions may differ.

Columns and labels:
E. faecium NCTC 7171 = test: MIC, broth microdilution; format: cell-based, Enterococcus faecium; conditions: Enterococcus faecium, NCTC7171, E. faecium NCTC 7171
[1] = system: other bacteria in the ESKAPE panel; test: Antibacterial screening against the ESKAPE panel; format: cell-based; conditions: result in words
[2] = In vitro metabolic stability in human liver S9; format: in vitro ADME; conditions: calculated from in vitro half-life in human liver S9
PBP2a of S. aureus = PBP2a of S. aureus (Staphylococcus aureus, UniProt P07944); test: BOCILLIN FL binding assay for PBP2a; conditions: at concentrations of up to 100 μg/mL
PBP5fm of E. faecium = test: BOCILLIN FL binding assay for PBP5fm; conditions: at up to 100 μg/mL
Outline: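 Recombinant PBP5 (aa 34-678, E. faecium D63r) carried an N-terminal His-tag, was expressed in E. coli BL21(DE3), and was purified by anion exchange then metal chelate column. Enzyme (40 μM final) was preincubated with test compound in 25 mM Hepes, 1 M NaCl, pH 7.0 at 37 °C. BOCILLIN FL (30 μM final) was then added, with incubations of 20 min. Labelling was read by 12% SDS-PAGE fluorescence scan and band quantitation against a no-inhibitor control.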

[3] = system: PBPs in the E. faecium membrane fractions; test: PBP inhibition in E. faecium membrane fractions; format: binding; conditions: data less clear due to low PBP copy numbers
E. faecium NCTC7171 = test: Macromolecular synthesis assays; format: cell-based, Enterococcus faecium; conditions: 2 × MIC (8 μg/mL), 120 min
transcription = test: In vitro transcription assay; format: biochemical; conditions: T7 transcription kit
[4] = system: transcription and translation (β-galactosidase expression); test: Tandem in vitro transcription and translation assay; format: biochemical, Escherichia coli; conditions: E. coli S30 extract
Hemolysis assay = conditions: red blood cells
E. faecium ATCC BAA 2127 = test: MIC, additional E. faecium strains; format: cell-based; conditions: Enterococcus faecium, BAA2127
[5] = system: E. faecium 119-39A (Van S); test: MIC, additional E. faecium strains; format: cell-based; conditions: Enterococcus faecium
E. faecium C9 = test: MIC, additional E. faecium strains; format: cell-based; conditions: Enterococcus faecium

PBP2a of S. aureus, sequence (P07944 whole entry): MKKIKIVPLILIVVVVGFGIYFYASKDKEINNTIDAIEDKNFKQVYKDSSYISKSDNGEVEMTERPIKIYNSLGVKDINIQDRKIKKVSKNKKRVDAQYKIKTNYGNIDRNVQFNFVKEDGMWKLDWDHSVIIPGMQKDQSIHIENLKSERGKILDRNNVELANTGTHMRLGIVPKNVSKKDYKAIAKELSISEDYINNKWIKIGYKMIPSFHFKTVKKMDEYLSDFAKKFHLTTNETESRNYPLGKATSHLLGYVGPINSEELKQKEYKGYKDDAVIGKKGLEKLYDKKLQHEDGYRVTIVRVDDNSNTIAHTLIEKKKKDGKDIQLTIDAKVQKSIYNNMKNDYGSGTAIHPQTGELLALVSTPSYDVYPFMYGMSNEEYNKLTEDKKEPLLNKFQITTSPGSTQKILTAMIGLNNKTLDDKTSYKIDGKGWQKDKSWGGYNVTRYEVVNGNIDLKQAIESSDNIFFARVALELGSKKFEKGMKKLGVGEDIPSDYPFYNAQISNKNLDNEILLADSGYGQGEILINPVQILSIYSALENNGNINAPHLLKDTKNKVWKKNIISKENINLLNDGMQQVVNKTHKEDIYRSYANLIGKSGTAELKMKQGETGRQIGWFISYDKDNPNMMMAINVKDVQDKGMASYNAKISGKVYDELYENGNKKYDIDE

Row | SMILES | MIC (E. faecium NCTC 7171) | antibacterial activity against the other bacteria in the ESKAPE panel [1] | Apparent intrinsic clearance [2] | inhibition of recombinant PBP2a (PBP2a of S. aureus) | inhibition of PBP5fm (PBP5fm of E. faecium) | inhibition of PBPs in E. faecium membranes [3] | inhibition of peptidoglycan biosynthesis (E. faecium NCTC7171; D-[2,3-3H]-alanine incorporation) | inhibition of translation (protein synthesis) (E. faecium NCTC7171; L-[4,5-3H]-leucine incorporation) | inhibition of transcription (RNA synthesis) (E. faecium NCTC7171; [5,6-3H]-uridine incorporation) | inhibition of replication (DNA synthesis) (E. faecium NCTC7171; [methyl-3H]-thymidine incorporation) | effect on in vitro transcription (transcription) | effect on in vitro transcription and translation [4] | hemolysis at 64 μg/mL (Hemolysis assay) | MIC (E. faecium ATCC BAA 2127) | MIC [5] | MIC (E. faecium C9)
1 | CC1=C(C(N)=O)C(c2ccc(C(C)C)cc2)n2nc(SCc3ccccc3)nc2N1 (stereo not drawn) [Compound 1, 2-(Benzylthio)-7-(4-isopropylphenyl)-5-methyl-4,7-dihydro-[1,2,4]triazolo[1,5-a]pyrimidine-6-carboxamide] | ≤ 8 µg/mL | No antibacterial activity | 11.1 mLmin^−1kg^−1 | no inhibition; also recorded: did not inhibit | no inhibition; also recorded: did not inhibit | did not inhibit | – | – | – | – | – | – | – | – | – | –
2 | CC1=C(C(N)=O)C(c2ccc(N(C)C)cc2)n2nc(SCc3ccccc3)nc2N1 (stereo not drawn) [Compound 16, 2-(Benzylthio)-7-(4-dimethylaminophenyl)-5-methyl-4,7-dihydro[1,2,4]triazolo[1,5-a]pyrimidine-6-carboxamide] | ≤ 8 µg/mL | – | <10.4 mLmin^−1kg^−1 | – | – | – | notable inhibition | did not inhibit | did not inhibit | did not inhibit | did not show any effect | did not show any effect | 1 to 2% | – | – | –
3 | CN[C@H](CC(C)C)C(=O)N[C@H]1C(=O)N[C@@H](CC(N)=O)C(=O)N[C@H]2C(=O)N[C@H]3C(=O)N[C@H](C(=O)N[C@H](C(=O)O)c4cc(O)cc(O)c4-c4cc3ccc4O)[C@H](O)c3ccc(c(Cl)c3)Oc3cc2cc(c3O[C@@H]2O[C@H](CO)[C@@H](O)[C@H](O)[C@H]2O[C@H]2C[C@](C)(N)[C@H](O)[C@H](C)O2)Oc2ccc(cc2Cl)[C@H]1O [vancomycin] | – | – | – | – | – | – | – | – | – | – | – | – | – | 1 µg/mL (≈ 0.69 µM) | 0.5 µg/mL (≈ 0.345 µM) | 2 µg/mL (≈ 1.38 µM)
